# Compounds with a hit are over-represented: about 0.7% of the library has one in this group of screens.
# RAD52 anneal inh: blocks human RAD52 DNA annealing; P43351; recombinant RAD52 DNA annealing, FRET fluorescence; inhibition, % at 18.7 µM; 360,000 tested, 0.46% active;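 active = every replicate showing at least 50% inhibition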
# RAD54 branch: RAD54 (human) branch migration inhibition; RAD54 Holliday junction branch migration, FAM/BHQ fluorescence; Q92698; AID 602329; 360,000 tested, 0.14% active; inhibition, % at 10.4 µM;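 active = mean normalized replicate activity at least 40 and at least half of replicates scoring 40 or more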;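 note: 0% = median of neutral control wells and 100% = median of positive control wells; inhibitors cause a drop in the FAM fluorescence signal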
# Target sequence (Q92698 whole entry, looked up): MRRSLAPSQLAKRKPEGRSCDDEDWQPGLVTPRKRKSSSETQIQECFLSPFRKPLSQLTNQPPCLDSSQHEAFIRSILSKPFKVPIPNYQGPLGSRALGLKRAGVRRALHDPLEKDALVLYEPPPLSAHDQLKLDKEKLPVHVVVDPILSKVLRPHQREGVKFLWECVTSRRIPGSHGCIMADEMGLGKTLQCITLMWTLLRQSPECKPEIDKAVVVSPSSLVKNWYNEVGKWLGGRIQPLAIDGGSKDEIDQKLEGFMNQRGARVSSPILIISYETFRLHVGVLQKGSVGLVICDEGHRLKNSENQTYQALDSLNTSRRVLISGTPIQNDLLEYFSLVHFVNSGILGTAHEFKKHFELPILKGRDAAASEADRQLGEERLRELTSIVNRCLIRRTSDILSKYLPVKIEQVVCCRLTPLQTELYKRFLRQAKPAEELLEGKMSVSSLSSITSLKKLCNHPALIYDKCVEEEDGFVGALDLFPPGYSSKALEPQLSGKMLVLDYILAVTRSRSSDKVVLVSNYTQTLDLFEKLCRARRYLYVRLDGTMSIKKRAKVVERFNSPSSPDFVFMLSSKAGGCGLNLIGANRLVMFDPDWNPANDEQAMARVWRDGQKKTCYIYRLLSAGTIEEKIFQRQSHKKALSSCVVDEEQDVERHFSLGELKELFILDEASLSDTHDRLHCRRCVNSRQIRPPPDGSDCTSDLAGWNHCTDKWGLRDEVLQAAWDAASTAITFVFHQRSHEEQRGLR
# N-glyco inh: N-linked glycosylation inhibition | 360,000 tested, 0.23% active | AID 588692 | reporter increase, % at 12.5 µM | D54 ERlucT glycosylation luciferase reporter, 24 h; percent of 100 nM tunicamycin response;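 active = mean luciferase reporter signal, scaled so untreated is 0 and the glycosylation-blocking control 100, at or above a set limit in every replicate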;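 note: luciferase carries N-glycosylation sites so blocking glycosylation raises the light; 0% = median of neutral control wells and 100% = median of 100 nM tunicamycin wells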
# FN deposition inh: fibronectin deposition inhibition. inhibition, % at 12.6 µM. AID 743247. AH1F fibroblasts, Alexa488-fibronectin deposition fluorescence, overnight. 350,000 tested, 0.086% active;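 active = mean inhibition across replicates of 30% or more, regardless of how many single replicates reach that level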;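 note: positive control wells lacked labelled fibronectin entirely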
#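 Assay system: AH1F fibroblasts / Quantity: 10000 cells per well / Medium: DMEM plus 2% serum, read in PBS / Reagent: labelled fibronectin 24 nM / Dosing: single dose, pinned / Times: 1 h cell attachment, overnight exposure to compound and label / Signal: fluorescence, ex 485 nm, em 525 nm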
# CaV13 FRET inh: Disruptors of the CACNA1D IQ motif to Ca2+-dependent inactivation inhibitor domain association, primary screening, Förster resonance energy transfer in intact living …; inhibition, % at 12.3 µM; 340,000 tested, 0.098% active; HEK cells, CFP/YFP FRET ICDI-IQ, plate reader, 10 min; percent FRET-ratio fall versus neutral wells;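 active = mean replicate inhibition of at least 30% and at least 1% of replicates passing that level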;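 note: 0% = median of the neutral control wells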
# An asterisk follows results filed as active; / = no result given; + = active, no number; ! = a repeat was not active.
SMILES,RAD52 anneal inh,RAD54 branch,N-glyco inh,FN deposition inh,CaV13 FRET inh
COCC#Cc1ccc([C@H]2[C@H](CO)N3CCCCN(C(=O)CN(C)C)C[C@@H]23)cc1,11,-6,/,/,/
COc1ccc(CN2CC3(C2)CN(C(=O)CN(C)C)[C@H](CO)c2[nH]c4cc(OC)ccc4c23)cc1,69*,/,/,/,/
CO[C@@H]1CN(C)C(=O)c2cc(NC(=O)Nc3cc(Cl)cc(Cl)c3)ccc2OC[C@H](C)NC[C@H]1C,57*,/,/,3,/
COc1ccc2ccc3cccc[n+]3c2c1,10,51*,3,-13,-1
O=C(Nc1ccc(F)cc1)N1[C@@H]2CNC[C@H]1C2c1ccc(-c2ccc(F)cc2)cc1 (stereo partly drawn),51*,/,/,4,/
C/C=C/c1ccc([C@@H]2[C@H]3CN(C(=O)Nc4ccccc4F)CC(=O)N3[C@H]2CO)cc1,9,/,/,/,/
O=C1C=C(c2cccs2)C[C@H](c2ccccc2)[C@H]1n1nnc([N+](=O)[O-])n1,/,/,25*,-23,-5
Cn1ncc2c(O/N=C(\N)c3ccc(C(F)(F)F)cc3)ncnc21,1,2,41*,-10,-16
C[C@@H]1CN([C@H](C)CO)C(=O)c2cc(C#CC3CC3)cnc2O[C@@H]1CN(C)S(C)(=O)=O,13,6,/,0,/
C[C@@H]1CN([C@H](C)CO)C(=O)Cc2cc(NC(=O)Cn3cnnn3)ccc2O[C@@H]1CN(C)Cc1ccncc1,3,-6,/,/,/
CO[C@H]1CN(C)C(=O)c2ccc(NC(=O)Nc3cc(Cl)cc(Cl)c3)cc2OC[C@@H](C)NC[C@H]1C,64*,15,/,-17,/
O=C(NCCC1=CCCCC1)C1CCC(CNc2nc(=S)[nH]c3ccccc23)CC1 (stereo not drawn),-6,4,58*,2,1
O=C(NCc1ccccc1Br)c1cccc2c1C(=O)c1ccc(-c3ccc(OC(F)(F)F)cc3)cc1S2(=O)=O,/,11,156*,/,/
O=c1[nH]c(Nc2ccccc2Cl)cc2ccccc12,-31,15,3,4,+
COc1ccc(OC)c(Nc2c3ccccc3nc3ccccc23)c1,34,32,10,7,-2
CCOc1ccc(C(C)=O)cc1COc1cccnc1[N+](=O)[O-],-13,-1,30*,-1,-7
CC(C)[C@@H]1C(=O)N[C@@H](c2ccccc2)CC=CC[C@@H](C)Oc2ccccc2C(=O)N1C (mixture of isomers),/,/,/,4,/
Cc1ccc(S(=O)(=O)N(C)C[C@H]2OCCCC[C@@H](C)Oc3ccc(NC(=O)CCCN(C)C)cc3C(=O)N([C@H](C)CO)C[C@@H]2C)cc1,14,4,/,-12,/
COc1ccc(-c2csc(C(NC(C)=O)c3ccccc3)n2)cc1 (stereo not drawn),-6,5,1,/,-5
C[C@@H]1CCCCO[C@H](CN(C)Cc2ccc3c(c2)OCO3)[C@@H](C)CN([C@@H](C)CO)C(=O)c2cc(NS(=O)(=O)c3ccc(Cl)cc3)ccc2O1,61*,-1,/,10,/
NC(N)=Nc1nc(-c2ccccc2)c2cc(F)ccc2n1,42,56*,6,-10,-3
CC(C)N=C(N)N=C(N)Nc1ccc(Cl)cc1,-10,7,0,-1,-5
CCCCOc1ccc(C(C)NC(=O)C2CCCN(S(=O)(=O)CCC)C2)cc1 (stereo not drawn),/,4,-3,33*,-2
O=C(CSc1c2c(nc3ccc(Cl)cc13)CCCC2)N1CCN(C(=O)c2ccco2)CC1,-13,/,41*,14,-4
Fc1cccc(CN2C[C@@H]3N[C@H](C2)C3c2ccc(-c3ccccc3)cc2)c1 (stereo partly drawn),84*!,/,/,-9,/
SMILES,RAD52 anneal inh,RAD54 branch,N-glyco inh,FN deposition inh,CaV13 FRET inh
CO[C@H]1CN(C)C(=O)c2ccc(NS(=O)(=O)c3cn(C)cn3)cc2OC[C@@H](C)N(C)C[C@H]1C,0,-10,/,-3,/
C[C@H](CO)N1C[C@H](C)[C@@H](CN(C)Cc2ccc(C(=O)Nc3ccccc3N)cc2)Oc2ccc(NC(=O)Cc3cn(C)c4ccccc34)cc2CC1=O,61*,4,/,/,/
O=C1C(Cl)=C(Nc2ccc3cn[nH]c3c2)C(=O)c2ccccc21,-8,0,-22,71*,-2
Cc1ccc[n+](CC(=O)Nc2cc(C(F)(F)F)ccc2Cl)c1,/,1,1,/,/
C[C@H]1CN([C@@H](C)CO)S(=O)(=O)c2ccc(-c3cccnc3)cc2O[C@@H]1CN(C)Cc1ccncc1,-9,-1,/,-4,/
CN(C)CCOc1ncnc2c1oc1ccccc12,/,15,4,/,/
COc1ccc(NC(=O)Nc2ccc3c(c2)CC(=O)N([C@@H](C)CO)C[C@@H](C)[C@@H](CN(C)S(=O)(=O)c2cn(C)cn2)O3)cc1,11,2,/,/,/
CCCNC(=O)C[C@H]1CC[C@@H]2[C@H](COC[C@H](O)CN2C(=O)CC)O1,-6,7,/,6,/
CCC(=O)N1CC(=O)N2[C@H](CO)[C@H](c3ccc(-c4ccncc4)cc3)[C@@H]2C1,4,/,/,/,/
O=S(=O)(c1ccc(F)cc1)N1CCCCN2[C@@H](CO)[C@H](c3ccc(-c4ccccc4F)cc3)[C@@H]2C1,59*,-6,/,/,/
COc1cc(F)ccc1-c1csc(C(NC(C)=O)c2ccccc2)n1 (stereo not drawn),-11,-7,50*,10,-9
COc1cccc(/C=C/C(=O)c2ccc(NC3=NCCCS3)cc2)c1,32,/,10,-1,6
CCOC(=O)C1=C(c2ccccc2)NC(=O)NC1c1ccc(O)c(Cl)c1 (stereo not drawn),-7,7,2,48*,2
COc1cc(CN2C[C@@H]3N[C@H](C2)C3c2ccc(-c3cccc(OC)c3)cc2)cc(OC)c1 (stereo partly drawn),59*,/,/,-3,/
Cc1ccccc1-c1cc2nc(NCCCN(C)C)n(C)c(=O)c2s1,25,12,0,3,-7
O=C(C[C@H]1CC[C@@H]2[C@H](COC[C@H](O)CN2S(=O)(=O)c2ccc(F)cc2)O1)NCC1CCCCC1,59*,4,/,-4,/
C[C@@]12C(=O)Nc3ccc(F)cc3C(=O)N1[C@H]1c3ccccc3OC[C@@H]1[C@@H]2c1ccccc1,/,8,11,/,/

# Screens (PubChem BioAssay)
